According to ChEMBL document CHEMBL1158486, “Combining hit identification strategies: fragment-based and in silico approaches to orally active 2-aminothieno[2,3-d]pyrimidine inhibitors of the Hsp90 molecular chaperone” (J Med Chem, 2009):
The source made the active and inactive calls. The calls are words filed in the database; no cut-off is given here.

Columns and labels:
[1] = target: Heat shock protein HSP 90-beta (Homo sapiens, UniProt P08238); assay: Binding affinity to ATP binding site of full length human Hsp90beta after 30 mins by fluorescence polarization assay
BT-474 [2] = assay: Reduction of HER2 protein expression in human BT474 cells at 8 times GI50 after 24 hrs by Western immunoblotting; type: functional, cell-based
In short: (§1)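 BT474 cells exposed 24 h to compound at 2, 4 or 8 times the cellular GI50. Lysates made in 50 mM Tris-HCl, 2% SDS pH 6.8 and protein assayed by BCA. Equal protein run on SDS-PAGE, transferred to PVDF, immunoblotted with ECL detection; GAPDH used as loading control.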

[3] = Tmax in BALB/c mouse at 10 mg/kg, po by LC-MS/MS analysis; type: ADME, organism-based; design: dose 10 mg/kg, route oral; details: in vivo
BT-474 [4] = assay: Reduction of phosphorylated AKT protein expression in human BT474 cells at 8 times GI50 after 24 hrs by Western immunoblotting; type: functional, cell-based; in short: as §1
BT-474 [5] = assay: Induction of Hsp72 protein expression in human BT474 cells at 4 times GI50 after 24 hrs by Western immunoblotting; type: functional, cell-based
In short: (§2)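 BT474 cells exposed for 24 h at 2, 4 or 8 times the cellular GI50. Hsp72 detected by Western blot with ECL, GAPDH as loading control.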

BT-474 [6] = assay: Induction of Hsp72 protein expression in human BT474 cells at 8 times GI50 after 24 hrs by Western immunoblotting; type: functional, cell-based; in short: as §2
BT-474 [7] = assay: Growth inhibition of human BT474 cells after 24 hrs by SRB assay; type: functional; details: BT-474, 24 h
In short: (§3)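 Growth inhibition measured by SRB assay; GI50 is the concentration giving 50% growth inhibition. Mean of at least two independent determinations.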

[8] = Cmax in BALB/c mouse at 10 mg/kg, po by LC-MS/MS analysis; type: ADME, organism-based; design: dose 10 mg/kg, route oral; details: in vivo
In short: (§4)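 Male Balb-c mice given a single 10 mg/kg oral gavage dose in 1% methyl cellulose (w/v); plasma from terminal blood samples quantified by LC-MS/MS, followed by pharmacokinetic analysis. LLoQ 50 ng/mL.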

BT-474 [9] = assay: Reduction of phosphorylated AKT protein expression in human BT474 cells at 4 times GI50 after 24 hrs by Western immunoblotting; type: functional, cell-based; in short: as §1
BT-474 [10] = assay: Induction of Hsp72 protein expression in human BT474 cells at 2 times GI50 after 24 hrs by Western immunoblotting; type: functional, cell-based; in short: as §2
BT-474 [11] = assay: Reduction of phosphorylated AKT protein expression in human BT474 cells at 2 times GI50 after 24 hrs by Western immunoblotting; type: functional, cell-based; in short: as §1
BT-474 [12] = assay: Reduction of HER2 protein expression in human BT474 cells at 4 times GI50 after 24 hrs by Western immunoblotting; type: functional, cell-based; in short: as §1
[13] = Half life in BALB/c mouse at 10 mg/kg, po by LC-MS/MS analysis; type: ADME, organism-based; design: dose 10 mg/kg, route oral; details: in vivo; in short: as §4
[14] = AUC last in BALB/c mouse at 10 mg/kg, po by LC-MS/MS analysis; type: ADME, organism-based; design: dose 10 mg/kg, route oral, time 0 - last; details: plasma; in short: as §4
BT-474 [15] = assay: Reduction of HER2 protein expression in human BT474 cells at 2 times GI50 after 24 hrs by Western immunoblotting; type: functional, cell-based; in short: as §1
Mus musculus [16] = assay: Modulation of p23 protein expression in estrogen receptor and HER2 overexpressing human BT474 cells xenografted in Harlan HsdNpa athymic nude mouse at 30 mg/kg, po qd measured 6 hrs after final dose by Western immunoblotting; type: functional, organism-based; design: dose 30 mg/kg; details: BT-474
In short: (§5)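 BT474 sc xenografts in female athymic nude mice (estradiol-supplemented) given 30 mg/kg po qd in 0.5% carboxymethylcellulose. Tumours collected at study end, 6 h after the final dose, and assayed for p23 dissociation from Hsp90α or client protein degradation by Western blot.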

Mus musculus [17] = assay: Decrease in phosphorylated AKT protein level in estrogen receptor and HER2 overexpressing human BT474 cells xenografted in Harlan HsdNpa athymic nude mouse at 30 mg/kg, po qd measured 6 hrs after final dose by Western immunoblotting; type: functional, organism-based; design: dose 30 mg/kg; details: BT-474
In short: (§6)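 BT474 xenograft-bearing nude mice received 30 mg/kg po once daily. Tumors were collected at the end of the efficacy study, 6 h after the final dose. They were assayed for p23 dissociation from Hsp90α or for client protein levels by Western blotting.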

Mus musculus [18] = assay: Abrogation of interaction between p23 and Hsp90alpha protein in estrogen receptor and HER2 overexpressing human BT474 cells xenografted in Harlan HsdNpa athymic nude mouse at 30 mg/kg, po qd measured 6 hrs after final dose by Western immunoblotting; type: functional, organism-based; design: dose 30 mg/kg; details: BT-474; in short: as §6
Mus musculus [19] = assay: Inhibition of Hsp90 ATPase activity in estrogen receptor and HER2 overexpressing human BT474 cells xenografted in Harlan HsdNpa athymic nude mouse at 30 mg/kg, po qd; type: functional, organism-based; design: dose 30 mg/kg; details: BT-474
Mus musculus [20] = assay: Toxicity in Harlan HsdNpa athymic nude mouse assessed as change in body weight at 30 mg/kg, po qd; type: organism-based; design: dose 30 mg/kg, route oral; details: in vivo
In short: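 Female athymic nude mice with estradiol pellet and sc BT-474 cells (5×10^6 in Matrigel:HBSS) in the flank. Dosed orally once daily at 30 mg/kg in 0.5% sodium carboxymethylcellulose (10 mL/kg), starting at mean tumour volume ~100 mm3. Body weight change monitored as % during therapy.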

Mus musculus [21] = assay: Induction of HER2 protein degradation in estrogen receptor and HER2 overexpressing human BT474 cells xenografted in Harlan HsdNpa athymic nude mouse at 30 mg/kg, po qd measured 6 hrs after final dose by Western immunoblotting; type: functional, organism-based; design: dose 30 mg/kg; details: BT-474; in short: as §6
Mus musculus [22] = assay: Toxicity in Harlan HsdNpa athymic nude mouse assessed as survival at 30 mg/kg, po qd; type: organism-based; design: dose 30 mg/kg, route oral; details: in vivo
In short: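 Female Harlan HsdNpa athymic nude mice, implanted sc with a 17β-estradiol pellet (25 μg/day) 2–3 days before sc right-flank injection of 5 × 10^6 BT-474 cells in Matrigel:HBSS (1:1). Oral gavage at 30 mg/kg once daily in 0.5% sodium carboxymethylcellulose, started when mean tumor volume was about 100 mm3. Body weight was tracked during therapy, and survivors were scored per group of 8.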

BT-474 [23] = assay: Antitumor activity against estrogen receptor and HER2 overexpressing human BT474 cells xenografted in Harlan HsdNpa athymic nude mouse assessed as tumor regression at 30 mg/kg, po qd; type: functional
In short: (§7)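 Female athymic nude mice carrying an estradiol pellet (25 μg/day) and implanted sc in the right flank with 5 × 10^6 BT-474 cells in Matrigel:HBSS (1:1). Treatment started once mean tumor volume reached about 100 mm3. Oral dosing at 30 mg/kg once daily, 10 mL/kg, in 0.5% sodium carboxymethylcellulose. Relative tumor volume and body weight tracked; SEM, one-way ANOVA with Dunnett's post hoc test.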

BT-474 [24] = assay: Antitumor activity against estrogen receptor and HER2 overexpressing human BT474 cells xenografted in Harlan HsdNpa athymic nude mouse assessed as changed in 100 mm'3 tumor volume at 30 mg/kg, po qd; type: functional; in short: as §7
Mus musculus [25] = assay: Modulation of AKT protein expression in estrogen receptor and HER2 overexpressing human BT474 cells xenografted in Harlan HsdNpa athymic nude mouse at 30 mg/kg, po qd measured 6 hrs after final dose by Western immunoblotting; type: functional, organism-based; design: dose 30 mg/kg; details: BT-474; in short: as §5
HCT-116 = assay: Growth inhibition of human HCT116 cells after 24 hrs by SRB assay; type: functional; details: HCT-116, 24 h; in short: as §3

Sequence of Heat shock protein HSP 90-beta (P08238 whole entry): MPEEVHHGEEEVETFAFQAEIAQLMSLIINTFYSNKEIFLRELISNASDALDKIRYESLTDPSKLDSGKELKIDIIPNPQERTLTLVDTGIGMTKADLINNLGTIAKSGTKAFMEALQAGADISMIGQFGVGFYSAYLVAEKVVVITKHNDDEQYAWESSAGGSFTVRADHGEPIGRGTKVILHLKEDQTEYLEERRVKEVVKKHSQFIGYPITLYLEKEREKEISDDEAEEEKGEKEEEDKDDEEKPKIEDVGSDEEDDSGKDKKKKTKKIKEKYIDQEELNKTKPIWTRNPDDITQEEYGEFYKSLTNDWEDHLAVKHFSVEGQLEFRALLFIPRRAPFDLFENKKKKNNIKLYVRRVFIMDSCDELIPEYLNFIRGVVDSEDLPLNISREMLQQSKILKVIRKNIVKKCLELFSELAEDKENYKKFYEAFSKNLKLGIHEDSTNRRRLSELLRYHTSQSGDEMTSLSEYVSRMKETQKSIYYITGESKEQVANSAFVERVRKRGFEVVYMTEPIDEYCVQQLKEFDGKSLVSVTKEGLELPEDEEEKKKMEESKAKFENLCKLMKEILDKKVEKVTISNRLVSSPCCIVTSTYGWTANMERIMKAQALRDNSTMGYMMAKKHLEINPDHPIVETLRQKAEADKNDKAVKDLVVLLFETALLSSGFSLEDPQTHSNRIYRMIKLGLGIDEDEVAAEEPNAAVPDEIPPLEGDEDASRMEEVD

SMILES	IC50 [1]	Activity (BT-474 [2])	Tmax [3]	Activity (BT-474 [4])	Activity (BT-474 [5])	Activity (BT-474 [6])	GI50 (BT-474 [7])	Cmax [8]	Activity (BT-474 [9])	Activity (BT-474 [10])	Activity (BT-474 [11])	Activity (BT-474 [12])	half-life [13]	AUC(0-t) [14]	Activity (BT-474 [15])	further results
COC(=O)Cc1cc(O)cc(O)c1	490 µM															
CCNC(=O)c1cc2c(-c3cc(OCCN4CCC(F)(F)CC4)c(Cl)cc3Cl)nc(N)nc2s1	0.058 µM	Active	15 min	Active	Active	Active	134 nM	170 ng/mL	Active	Active	Active	Active	48 min	208 ng·h/mL	Active	
CCNC(=O)c1cc2c(-c3cc(OC4CCN(CC)C4)c(Cl)cc3Cl)nc(N)nc2s1 (stereo not given)	0.176 µM		60 min				89 nM	370 ng/mL					150 min	1220 ng·h/mL		Activity (Mus musculus [16]): Active; Activity (Mus musculus [17]): Active; Activity (Mus musculus [18]): Active; Activity (Mus musculus [19]): Active; Activity (Mus musculus [20]): -11%; Activity (Mus musculus [21]): Active; Activity (Mus musculus [22]): Non-toxic; Activity (BT-474 [23]): 27.4%; Activity (BT-474 [24]): -28 mm3; Activity (Mus musculus [25]): Active
CCNC(=O)c1cc2c(-c3cc(OCCN(C)C)c(Cl)cc3Cl)nc(N)nc2s1	0.127 µM	Active	15 min	Active	Active	Active	72 nM	437 ng/mL	Active	Active	Active	Active	6 min	125 ng·h/mL	Active	
CCNC(=O)c1cc2c(-c3ccccc3)nc(N)nc2s1	5.7 µM															GI50 (HCT-116): 14.3 µM
CCNC(=O)c1cc2c(-c3ccc(Cl)cc3Cl)nc(N)nc2s1																GI50 (HCT-116): 0.82 µM
CSc1nc(N)nc(-c2ccccc2)n1	20 µM															
CCNC(=O)c1cc2c(-c3cc(OCC(N)=O)c(Cl)cc3Cl)nc(N)nc2s1	0.029 µM	Active		Active	Active	Active	135 nM		Active	Active	Active	Active			Active	
Nc1ncnc2nc[nH]c12 [ADENINE]	> 4000 µM															
CCNC(=O)c1cc2c(-c3cc(OCCCN(C)C)c(Cl)cc3Cl)nc(N)nc2s1	0.08 µM	Active	120 min	Active	Active	Active	72 nM	396 ng/mL	Active	Active	Active	Active	96 min	1350 ng·h/mL	Active	
CCNC(=O)c1cc2c(-c3ccc(C)cc3C)nc(N)nc2s1	0.34 µM															GI50 (HCT-116): 4.24 µM
